Laboratory results as given in ChEMBL document CHEMBL5046302, “Identification and Evaluation of Brominated Carbazoles as a Novel Antibiotic Adjuvant Scaffold in MRSA” (2022).
Activity calls are given as the source filed them. The rule behind the calls is not given here.

Experiments:
Type in all cases: functional
[1] = system: Staphylococcus aureus; experiment: Potentiation of oxacillin induced antibacterial activity against methicillin-resistant Staphylococcus aureus USA300 assessed as oxacillin MIC at 50 uM after 18 hrs by CLSI protocol based broth microdilution assay
[2] = system: Staphylococcus aureus; experiment: Potentiation of oxacillin induced antibacterial activity against methicillin-resistant Staphylococcus aureus USA300 assessed as fold change in oxacillin MIC at 50 uM after 18 hrs by CLSI protocol based broth microdilution assay
[3] = system: Staphylococcus aureus; experiment: Antibacterial activity against methicillin-resistant Staphylococcus aureus ATCC 43300 assessed as inhibition of bacterial growth after 18 hrs by CLSI protocol based broth microdilution assay
How it was run: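 Broth microdilution MIC of carbazole alone vs MRSA ATCC 43300, tested up to 200 μM.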

[4] = system: Staphylococcus aureus; experiment: Potentiation of oxacillin induced antibacterial activity against methicillin-resistant Staphylococcus aureus COL assessed as oxacillin MIC at 50 uM after 18 hrs by CLSI protocol based broth microdilution assay
[5] = system: Staphylococcus aureus; experiment: Potentiation of oxacillin induced antibacterial activity against methicillin-resistant Staphylococcus aureus ATCC 43300 assessed as fold change in oxacillin MIC at 50 uM after 18 hrs by CLSI protocol based broth microdilution assay
[6] = system: Staphylococcus aureus; experiment: Potentiation of oxacillin induced antibacterial activity against methicillin-resistant Staphylococcus aureus USA100 assessed as oxacillin MIC at 50 uM after 18 hrs by CLSI protocol based broth microdilution assay
[7] = system: Staphylococcus aureus; experiment: Potentiation of oxacillin induced antibacterial activity against methicillin-resistant Staphylococcus aureus USA 100 assessed as fold change in oxacillin MIC at 50 uM after 18 hrs by CLSI protocol based broth microdilution assay
[8] = system: Staphylococcus aureus; experiment: Potentiation of oxacillin induced antibacterial activity against methicillin-resistant Staphylococcus aureus COL assessed as fold change in oxacillin MIC at 50 uM after 18 hrs by CLSI protocol based broth microdilution assay
[9] = system: Staphylococcus aureus; experiment: Potentiation of oxacillin induced antibacterial activity against methicillin-resistant Staphylococcus aureus ATCC 43300 assessed as oxacillin MIC at 50 uM after 18 hrs by CLSI protocol based broth microdilution assay
[10] = system: Staphylococcus aureus; experiment: Antibacterial activity against methicillin-resistant Staphylococcus aureus USA300 assessed as inhibition of bacterial growth after 18 hrs in presence of oxacillin by CLSI protocol based broth microdilution assay
[11] = system: Staphylococcus aureus; experiment: Antibacterial activity against methicillin-resistant Staphylococcus aureus COL assessed as inhibition of bacterial growth after 18 hrs in presence of oxacillin by CLSI protocol based broth microdilution assay
[12] = system: Staphylococcus aureus; experiment: Antibacterial activity against methicillin-resistant Staphylococcus aureus USA100 assessed as inhibition of bacterial growth after 18 hrs in presence of oxacillin by CLSI protocol based broth microdilution assay
[13] = system: Staphylococcus aureus; experiment: Potentiation of oxacillin induced antibacterial activity against methicillin-resistant Staphylococcus aureus USA300 assessed as fold change in oxacillin MIC at 10 uM after 18 hrs by CLSI protocol based broth microdilution assay
[14] = system: Staphylococcus aureus; experiment: Potentiation of oxacillin induced antibacterial activity against methicillin-resistant Staphylococcus aureus USA100 assessed as fold change in oxacillin MIC at 10 uM after 18 hrs by CLSI protocol based broth microdilution assay
[15] = system: Staphylococcus aureus; experiment: Potentiation of oxacillin induced antibacterial activity against methicillin-resistant Staphylococcus aureus COL assessed as fold change in oxacillin MIC at 10 uM after 18 hrs by CLSI protocol based broth microdilution assay
[16] = system: Staphylococcus aureus; experiment: Potentiation of oxacillin induced antibacterial activity against methicillin-resistant Staphylococcus aureus USA300 assessed as oxacillin MIC at 10 uM after 18 hrs by CLSI protocol based broth microdilution assay
[17] = system: Staphylococcus aureus; experiment: Potentiation of oxacillin induced antibacterial activity against methicillin-resistant Staphylococcus aureus ATCC 43300 assessed as oxacillin MIC at 10 uM after 18 hrs by CLSI protocol based broth microdilution assay
[18] = system: Staphylococcus aureus; experiment: Potentiation of oxacillin induced antibacterial activity against methicillin-resistant Staphylococcus aureus COL assessed as oxacillin MIC at 10 uM after 18 hrs by CLSI protocol based broth microdilution assay
[19] = system: Staphylococcus aureus; experiment: Potentiation of oxacillin induced antibacterial activity against methicillin-resistant Staphylococcus aureus USA100 assessed as oxacillin MIC at 10 uM after 18 hrs by CLSI protocol based broth microdilution assay
[20] = system: Staphylococcus aureus; experiment: Potentiation of oxacillin induced antibacterial activity against methicillin-resistant Staphylococcus aureus ATCC 43300 assessed as fold change in oxacillin MIC at 10 uM after 18 hrs by CLSI protocol based broth microdilution assay
[21] = system: Staphylococcus aureus; experiment: Upregulation of mecA gene expression in methicillin-resistant Staphylococcus aureus COL by RT-PCR method
[22] = system: Staphylococcus aureus; experiment: Upregulation of mecA gene expression in methicillin-resistant Staphylococcus aureus ATCC 43300 by RT-PCR method
[23] = system: Staphylococcus aureus; experiment: Upregulation of mecA gene expression in methicillin-resistant Staphylococcus aureus USA100 by RT-PCR method
[24] = system: Staphylococcus aureus; experiment: Upregulation of blaZ gene expression in methicillin-resistant Staphylococcus aureus USA100 by RT-PCR method
[25] = system: Staphylococcus aureus; experiment: Antibacterial activity against methicillin-resistant Staphylococcus aureus USA300 harboring stk1 deletion mutant co-transfected with a plasmid bearing stk1 assessed as inhibition of bacterial growth after 18 hrs in presence of oxacillin by CLSI protocol based broth microdilution assay
How it was run: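 USA300 Δstk1 strain carrying induced stk1 (Δ/+stk1). […] Fold change in MIC taken relative to oxacillin alone.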

[26] = system: Staphylococcus aureus; experiment: Upregulation of blaZ gene expression in methicillin-resistant Staphylococcus aureus ATCC 43300 by RT-PCR method
[27] = system: Staphylococcus aureus; experiment: Antibacterial activity against methicillin-resistant Staphylococcus aureus USA300 harboring stk1 deletion mutant assessed as inhibition of bacterial growth after 18 hrs in presence of oxacillin by CLSI protocol based broth microdilution assay
How it was run: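 USA300 Δstk1 mutant. Oxacillin MIC (µg mL⁻¹) was read with each carbazole held at a fixed 25 or 50 µM, and compared with oxacillin alone in the same strain. Fold change in MIC was taken as alone over cotreated. The parent USA300 and the stk1-complemented (Δ/+stk1) strains were run alongside.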

[28] = system: Staphylococcus aureus; experiment: Upregulation of mecA gene expression in methicillin-resistant Staphylococcus aureus USA300 by RT-PCR method
[29] = system: Staphylococcus aureus; experiment: Potentiation of oxacillin induced antibacterial activity against methicillin-resistant Staphylococcus aureus ATCC 43300 assessed as oxacillin MIC at 25 uM after 18 hrs by CLSI protocol based broth microdilution assay

| SMILES | MIC [1] | fold change (FC) [2] | MIC [3] | MIC [4] | fold change (FC) [5] | MIC [6] | fold change (FC) [7] | fold change (FC) [8] | MIC [9] | other results |
| --- | --- | --- | --- | --- | --- | --- | --- | --- | --- | --- |
| c1ccc2c(c1)[nH]c1ccccc12 [CARBAZOLE] | 32 µg/mL | 1 | > 200 µM | 512 µg/mL | 1 | 256 µg/mL | 1 | 1 | 32 µg/mL | – |
| CO[C@@]1(NC(=O)Cc2cccs2)C(=O)N2C(C(=O)O)=C(COC(N)=O)CS[C@@H]21 [CEFOXITIN] | – | – | 64 µg/mL | – | – | – | – | – | – | MIC [10]: 32 µg/mL; MIC [11]: 256 µg/mL; MIC [12]: 256 µg/mL |
| Clc1ccc2[nH]c3ccc(Cl)cc3c2c1 | – | – | 50 µM | – | – | – | – | – | – | fold change (FC) [13]: 2; fold change (FC) [14]: 1; fold change (FC) [15]: 4; MIC [16]: 16 µg/mL; MIC [17]: 16 µg/mL; MIC [18]: 128 µg/mL; MIC [19]: 256 µg/mL; fold change (FC) [20]: 1 |
| Brc1ccc2c(c1)[nH]c1cc(Br)ccc12 | 8 µg/mL | 4 | > 200 µM | 256 µg/mL | 4 | 64 µg/mL | 4 | 2 | 8 µg/mL | – |
| CC(C)(O/N=C(\C(=O)N[C@@H]1C(=O)N2C(C(=O)[O-])=C(C[n+]3ccccc3)CS[C@H]12)c1csc(N)n1)C(=O)O [CEFTAZIDIME] | – | – | 128 µg/mL | – | – | – | – | – | – | MIC [10]: 512 µg/mL; MIC [11]: 1020 µg/mL; MIC [12]: 1020 µg/mL |
| Brc1ccc2[nH]c3ccccc3c2c1 | 32 µg/mL | 1 | > 200 µM | 512 µg/mL | 1 | 128 µg/mL | 2 | 1 | 32 µg/mL | – |
| Oc1cccc2[nH]c3ccccc3c12 | 32 µg/mL | 1 | > 200 µM | 512 µg/mL | 1 | 256 µg/mL | 1 | 1 | 32 µg/mL | – |
| COc1cccc(OC)c1C(=O)N[C@@H]1C(=O)N2[C@@H]1SC(C)(C)[C@@H]2C(=O)O [METHICILLIN] | – | – | 4 µg/mL | – | – | – | – | – | – | MIC [10]: 32 µg/mL; MIC [11]: 1020 µg/mL; MIC [12]: 512 µg/mL |
| COc1ccc2[nH]c3ccc(OC)cc3c2c1 | 64 µg/mL | >1 | > 200 µM | 512 µg/mL | 0.5 | 256 µg/mL | 1 | 1 | 64 µg/mL | – |
| Brc1ccc2c(c1)[nH]c1ccccc12 | 32 µg/mL | 1 | > 200 µM | 512 µg/mL | 2 | 128 µg/mL | 2 | 1 | 16 µg/mL | – |
| CC1(C)S[C@@H]2[C@H](NC(=O)[C@H](N)c3ccccc3)C(=O)N2[C@H]1C(=O)O [AMPICILLIN] | – | – | 32 µg/mL | – | – | – | – | – | – | MIC [10]: 8 µg/mL; MIC [11]: 32 µg/mL; MIC [12]: 32 µg/mL |
| Cc1onc(-c2ccccc2)c1C(=O)N[C@@H]1C(=O)N2[C@@H]1SC(C)(C)[C@@H]2C(=O)O [OXACILLIN] | – | – | 32 µg/mL | – | – | – | – | – | – | Activity [21]: Active; MIC [10]: 32 µg/mL; MIC [11]: 512 µg/mL; Activity [22]: Active; Activity [23]: Active; Activity [24]: Active; MIC [12]: 256 µg/mL; MIC [25]: 4 µg/mL; Activity [26]: Active; MIC [27]: 0.25 µg/mL; Activity [28]: Active |
| Clc1ccc2c(c1)[nH]c1ccccc12 | 16 µg/mL | 1 | > 200 µM | 512 µg/mL | 2 | 128 µg/mL | 2 | 2 | 16 µg/mL | – |
| Nc1ccc2[nH]c3ccc(N)cc3c2c1 | 16 µg/mL | 1 | > 200 µM | 512 µg/mL | 1 | 256 µg/mL | 1 | 1 | 32 µg/mL | – |
| Ic1ccc2[nH]c3ccccc3c2c1 | 16 µg/mL | 2 | > 200 µM | 512 µg/mL | 2 | 128 µg/mL | 2 | 1 | 16 µg/mL | – |
| CC(C(=O)O)c1ccc2c(c1)[nH]c1ccc(Cl)cc12 (stereo not given) [CARPROFEN] | 16 µg/mL | 1 | 100 µM | 512 µg/mL | – | 256 µg/mL | 1 | 1 | – | MIC [29]: 32 µg/mL |
| Fc1ccc2[nH]c3ccccc3c2c1 | 32 µg/mL | 1 | > 200 µM | 512 µg/mL | 2 | 128 µg/mL | 2 | 1 | 16 µg/mL | – |
